TLR4 MyD88 comp = TLR4-MyD88 interaction inhibition in cells | 200,000 compounds, 0.18% hits | inhibition, % at 8.4 µM | HeLa CL3-4 TLR4/MyD88 BLA complementation, FRET ratio; in the data active = inhibition above about 25%;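 note: 0% = vehicle and 100% = reference inhibitor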
TLR9-MyD88 block = blocks human TLR9 binding to MyD88; 340,000 compounds, 0.21% hits; CHO BLA complementation TLR9-MyD88, CCF4 FRET ratio; inhibition, % at 4.98 µM;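 active = inhibition above the mean over all tested compounds plus 3 SD, cut at about 21% in these data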;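 note: 0% = DMSO only wells and 100% = clavulanate BLA inhibitor control wells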
NOD2 RIPK2 PPI = blocks binding of human NOD2 to RIPK2. O43353. CHO BLA complementation NOD2-RIPK2, CCF4 ratio. inhibition, % at 4.98 µM. 360,000 compounds, 0.38% hits. AID 624267; in the data active = inhibition above about 21%;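 note: 0% = vehicle only and 100% = reference blocker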
Target sequence (O43353 whole entry, looked up): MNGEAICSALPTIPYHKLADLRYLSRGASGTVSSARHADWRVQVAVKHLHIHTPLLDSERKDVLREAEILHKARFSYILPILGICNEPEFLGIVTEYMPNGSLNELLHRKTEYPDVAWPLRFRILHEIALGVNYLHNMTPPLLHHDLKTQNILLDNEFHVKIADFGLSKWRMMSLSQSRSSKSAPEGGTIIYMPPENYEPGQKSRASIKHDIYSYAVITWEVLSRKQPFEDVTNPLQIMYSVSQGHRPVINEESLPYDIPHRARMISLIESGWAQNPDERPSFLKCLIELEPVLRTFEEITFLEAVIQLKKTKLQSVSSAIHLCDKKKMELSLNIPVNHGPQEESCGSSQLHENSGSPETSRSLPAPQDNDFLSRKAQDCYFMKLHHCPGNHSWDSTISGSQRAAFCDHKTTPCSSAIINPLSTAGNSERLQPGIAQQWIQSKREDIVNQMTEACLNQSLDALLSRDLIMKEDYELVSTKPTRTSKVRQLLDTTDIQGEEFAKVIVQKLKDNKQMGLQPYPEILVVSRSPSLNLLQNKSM
SKN-1 inh = blocks SKN-1 activity in C. elegans; C. elegans VP596 Pgst-4::GFP/RFP ratio, acrylamide-induced, 24 h; inhibition, % at 21.8 µM; 360,000 compounds, 0.49% hits;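 active = interference check ratio from 0.5 to 1.5 plus GFP to RFP signal ratio inhibition reaching or exceeding a fixed threshold, cut at about 30% in these data, passing the limit was not always enough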
MT1-MMP act inh = blocks activation of human MT1-MMP | P50281 | HT1080 RFP-PRO-GFP cells, GFP/RFP ratio fluorescence, overnight; percent of plate control window, DMSO zero | GFP/RFP ratio change, % at 20 µM | 360,000 compounds, 0.061% hits | AID 651647;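 active = GFP/RFP ratio change of at least 30% with cell ATP level not reduced by more than half and red fluorescence within 50% of control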
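Assay system: HT1080 RFP-PRO-GFP cells | Dosing: 20 µM single dose, 1% DMSO | Incubation: Cells overnight before dosing, compound overnight, 37 °C, 5% CO2 | Evaluation: GFP/RFP fluorescence ratio | Control set: DMSO-only wells and HT1080 RFP-L50D-GFP cell wells as references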
An asterisk follows results filed as active; . = no result given. In the library only some 0.99% were active in any assay of this set; here they are far more common.

SMILES	TLR4 MyD88 comp	TLR9-MyD88 block	NOD2 RIPK2 PPI	SKN-1 inh	MT1-MMP act inh
Cc1ccccc1OCC(=O)NC(=S)Nc1ccc(S(=O)(=O)NC2CCCCC2)cc1	-10	1	-6	-3	2
Cc1ccc(SCc2cc(-c3ccc(Cl)cc3)on2)cc1	-16	-6	-5	-15	0
COc1ccc2c(c1)c(C(O)CN1CCN(Cc3ccc4c(c3)OCO4)CC1)c(C)n2C (stereo not drawn)	0	2	-1	44*	-10
CCN(CC)Cc1ccc(NC(=O)c2sc3cc(Cl)ccc3c2Cl)cc1	.	8	16	51*	-2
CCC(C(=O)N(C(C)C)C(C)C)c1ccccc1 (stereo not drawn)	.	2	-7	37*	3
Cc1nnc(NC(=O)c2nc(S(=O)(=O)Cc3ccccc3C)ncc2Cl)s1	.	10	11	-1	2
FC(F)(F)c1cc(-c2cccs2)nc(-n2cc(Br)cn2)n1	-11	-9	0	45*	0
Clc1ccc2oc(-c3cccnc3)nc2c1	1	5	-4	50*	-4
Cc1ccc(C=Cc2ccccn2)cc1	.	-4	2	43*	3
O=c1/c(=C\c2ccc(F)cc2)sc2n1CCCN=2	-1	4	-10	39*	7
Cc1ccc(C(=O)c2ccccc2C(=O)OCC(=O)NCCc2ccc(Cl)cc2Cl)cc1	-1	2	-4	-7	-4
O=C(Nc1nccs1)c1ccc(-c2ccccc2Cl)o1	4	-9	-10	53*	5
CCOC(=O)[C@H]1[C@H]2COc3ccc(C)cc3[C@@H]2N2C(=O)CN(Cc3ccc(C)cc3)C(=O)[C@@]12C	.	-1	-5	8	-7
COC(=O)c1cc(-c2cccc(OC)c2)n[nH]1	2	0	2	37*	4
O=C(O)c1cc(S(=O)(=O)N2CCN(C(c3ccccc3)c3ccccc3)CC2)ccc1Cl	.	-8	0	2	-7
O=C(COc1ccccc1)NS(=O)(=O)c1ccc(Cl)cc1	.	-5	-5	-1	3
C/C=C(\C)C(=O)OC1CC(C)(C)C[C@H]2C3=CC[C@@H]4[C@@]5(C)CCC(O[C@@H]6O[C@@H](C(=O)O)[C@@H](O)C(O[C@@H]7OC[C@H](O)[C@@H](O)[C@@H]7O[C@@H]7OC(CO)C(O)[C@@H](O)[C@@H]7O)C6O[C@@H]6OC(CO)C(O)C(O)C6O)[C@@](C)(CO)[C@@H]5CC[C@]4(C)[C@]3(C)CC(O)[C@@]12CO (stereo partly drawn)	.	-2	-8	-10	-13
Clc1ccc2oc(-c3ccccc3)nc2c1	3	2	-3	28	-1
CN1/C(=C\C(=S)NC(=O)c2cccc(Br)c2)C(C)(C)c2ccccc21	-2	16	-3	59	58
Cc1cc(C)c(OCC(=O)Nc2nnc(-c3ccco3)o2)c(C)c1	0	-1	-15	-3	1
Fc1ccc2cc(-c3ccccc3)ncc2c1	.	-9	-15	40*	0
Clc1ccc(-c2nc(Cc3ccccc3Cl)no2)cc1	12	-5	8	11	-2
C=CCN=c1scc(-c2ccccc2)n1/N=C/c1ccccn1	-12	-7	9	7	2
O=C(Nc1nc2ccccc2s1)c1ccccc1	-6	8	-5	65*	-2
COc1ccc2cc3cc(C(=O)N4CC(C)CC(C)C4)oc3nc2c1 (stereo not drawn)	.	-22	-8	-6	3
SMILES	TLR4 MyD88 comp	TLR9-MyD88 block	NOD2 RIPK2 PPI	SKN-1 inh	MT1-MMP act inh
CN(C(=O)COC(=O)c1ccc2ccccc2n1)C1CCCCC1	.	-18	-8	-4	-2
CN1/C(=C\C(=O)COC(=O)Cn2nnc(-c3ccccc3)n2)C(C)(C)c2ccccc21	11	-11	8	66	39*
N#C/C(=C/c1ccco1)c1nc2ccccc2s1	-2	10	-3	86*	-12
O=C(Nc1nc(-c2cccs2)cs1)c1ccc(Cl)cc1	3	10	-7	30	-9
Cc1cccc(NC2(C(=O)O)CCCC2)c1	.	-3	-22	17	-6
CC1=NOC(=O)/C1=C\c1ccc(-c2ccc(Br)cc2)o1	4	4	5	-2	-18
Cc1ccc2cc(CCNS(=O)(=O)c3ccc(Br)cc3)c(=O)[nH]c2c1C	.	0	5	-16	0
Fc1ccc(-c2nc3ccc(Br)cn3c2Cc2ccccc2C(F)(F)F)cc1	.	.	0	51*	0
COc1cccc(-n2nnnc2S(C)(=O)=O)c1	7	22*	49*	4	-3
Cc1ccc(-c2nc(=S)c3c(n2CCN2CCOCC2)CC(C)(C)OC3)cc1	-12	-12	-9	36*	-6
CC(=O)Nc1cccc(OCC(=O)NS(=O)(=O)c2ccc(Cl)cc2)c1	7	-3	-9	35*	-2
Cc1c(C#N)c(O)n(CCO)c(=O)c1N=Nc1ccc(S(N)(=O)=O)cc1	-4	-4	1	13	10
O=S(=O)(c1cc(Cl)c(Cl)cc1Cl)N1CCN2CCCC2C1 (stereo not drawn)	.	-4	6	0	-1
Cc1ccc2c(c1)N(CC(=O)Nc1ccccc1F)C(=O)C(C)O2 (stereo not drawn)	.	-21	-8	4	0
COC(=O)c1sccc1NS(=O)(=O)c1ccccc1	.	-2	-3	-16	0
C#CCOCCOCCOCCNc1nc(N2CCN(C(=O)CCCCCCCCCCNC(=O)[C@H]([C@@H](C)CC)n3cc(CCCCN=C(N)N)nn3)CC2)nc(N2CCN(C(=O)CCCCCCCCCCNC(=O)[C@H](CO)n3cc(CCCCCN)nn3)CC2)n1	.	35*	31*	4	12
O=C(Nc1ccc([N+](=O)[O-])cc1)c1ccccc1	.	-6	-8	37*	1
Cc1cc2nccc(-c3ccc(Cl)cc3Cl)n2n1	.	0	2	-8	2
Cc1ccccc1NC(=O)COC(=O)c1ccc(S(C)(=O)=O)c([N+](=O)[O-])c1	18	13	7	-2	-3
O=C(c1ccc(Cl)cc1)c1cc([N+](=O)[O-])ccc1N1CCOCC1	4	8	13	67*	6
CCN1CCN(c2ccc(S(=O)(=O)N3CCOCC3)cc2NC(=O)CC(NC(C)=O)c2ccccc2)CC1 (stereo not drawn)	.	-11	5	-16	0
COc1ccc(CN(C)C(=O)Cn2ccc(N)nc2=O)cc1OC	.	11	-3	3	0
Cc1cnc(C(=O)OCC(=O)Nc2ccc(Br)cc2F)cn1	.	-6	0	6	0
COC(=O)CSc1nc2cc(C)cc(C)c2cc1C#N	11	-8	-4	37*	-33
COCCN(C(=O)/C=C/c1ccccc1)c1c(N)n(Cc2ccccc2)c(=O)[nH]c1=O	-5	3	-11	52*	-12
N/C(=N\OC(=O)c1ccco1)c1ccc(Br)cc1	-2	5	9	50*	2
COc1ccc(C(c2c(O)ccc3ccccc23)N2CCOCC2)c(OC)c1 (stereo not drawn)	-6	1	48*	22	10
CC(=O)Nc1ccc(S(=O)(=O)NCc2ccc3c(c2)cc(C)n3C)cc1	-19	-2	-16	50*	47

Screening results from PubChem BioAssay.
